Screening results deposited in PubChem BioAssay by The Scripps Research Institute Molecular Screening Center.
ABHD4 inh – inhibitors of mouse ABHD4. Q8VD66. inhibition, % at 8.92 µM. 370,000 tested, 0.54% active. purified mABHD4, FP-Rh probe fluorescence polarization;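 active means inhibition exceeding the mean over every tested compound plus 3 SD, cut at about 30% in these data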;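 further: 0% = plate median of compound wells and 100% = S159A mutant with DMSO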
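Test system: mABHD4 protein | Buffer or medium: HEPES pH 7.0 buffer, 150 mM NaCl, 0.01% Pluronic F-127 | Probe or stimulus: FP-Rh fluorescent activity-based probe, added after compound pre-incubation | Timing: Pre-incubation 45 min, probe exposure 60 min, at 25 °C | Technique: Fluorescence polarization, excitation 525 nm, emission 598 nm, BODIPY TMR filters | Repeats: Single well per compound (singlicate)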
TCR-CD3 inh – inhibitors of human TCR-CD3 interaction | inhibition, % at 9.4 µM | AID 651800 | TAMRA-labeled TCR probe fluorescence, biochemical | 360,000 tested, 0.37% active; in the data active means inhibition above about 19%;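 further: recombinant mutant TCR 2C K166C tagged with TAMRA read by polarization; 0% = receptor in buffer alone and 100% = receptor with positive control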
HTRA1 inh – HTRA1 (human) protease inhibition; recombinant HTRA1, FP-rhodamine activity-based probe, fluorescence polarization; 340,000 tested, 0.5% active; Q92743; AID 504803; inhibition, % at 5.96 µM; in the data active means inhibition above about 36%;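 further: 0% = enzyme with DMSO and 100% = wells lacking enzyme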
Target sequence (Q92743 whole entry, looked up): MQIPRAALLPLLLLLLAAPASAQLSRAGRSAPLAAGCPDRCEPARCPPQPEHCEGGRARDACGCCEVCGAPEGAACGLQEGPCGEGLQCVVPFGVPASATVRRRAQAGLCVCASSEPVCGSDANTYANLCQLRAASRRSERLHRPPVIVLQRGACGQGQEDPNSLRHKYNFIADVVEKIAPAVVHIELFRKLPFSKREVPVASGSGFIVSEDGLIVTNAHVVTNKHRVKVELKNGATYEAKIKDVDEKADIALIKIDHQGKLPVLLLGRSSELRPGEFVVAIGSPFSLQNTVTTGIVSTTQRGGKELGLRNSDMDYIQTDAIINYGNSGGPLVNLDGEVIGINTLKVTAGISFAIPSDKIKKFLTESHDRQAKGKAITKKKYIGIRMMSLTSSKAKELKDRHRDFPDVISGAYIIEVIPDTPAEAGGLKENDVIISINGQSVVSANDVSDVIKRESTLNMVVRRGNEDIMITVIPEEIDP
SIAE inh – blocks human sialic acid acetylesterase; Q9HAT2; SIAE FP-Rh probe binding, fluorescence polarization; inhibition, % at 9.66 µM; 370,000 tested, 0.69% active; AID 1053197;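 active means inhibition above a cutoff: mean of compounds within the control limits plus 3 SD of those, cut at about 17% in these data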;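 further: 0% = plate median of compound wells and 100% = probe without SIAE protein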
PRMT1 inh – PRMT1 (human) inhibition, primary screen | Q99873 | recombinant PRMT1, activity-based probe fluorescence polarization | inhibition, % at 2.79 µM | 370,000 tested, 1.3% active;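 active means inhibition above about 21% made by adding two undisclosed values, limit read from the data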
PRMT1 confirm – PRMT1 (human) inhibition, FP confirmation. shares compounds with PRMT1 inh. recombinant His-PRMT1, activity-based probe fluorescence polarization. inhibition, % at 2.79 µM. 3,300 tested, 42% active;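 active means mean inhibition across replicates above the hit cutoff derived for the earlier primary screen, cut at about 22% in these data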
* hit, by the source's call; · = no result shown. A selection: hits, their analogues and other compounds. The true share with any hit is near 2.7%.

SMILES	ABHD4 inh	TCR-CD3 inh	HTRA1 inh	SIAE inh	PRMT1 inh	PRMT1 confirm
CCN=C1SC(CC(=O)NCc2ccccc2)C(=O)N1CC (centres undefined)	-5	7	3	2	78*	6
O=C1CC(c2ccco2)CC(O)=C1C=Nc1cc(Cl)cc(Cl)c1 (centres undefined)	28	11	6	5	28*	13
COC(=O)CCCC1=CC2=CC(=O)C(C)(OC(=O)c3cccs3)C(=O)C2=CN1CCc1c[nH]c2ccccc12 (centres undefined)	12	6	29	10	2	·
C[C@@H]1CN([C@@H](C)CO)C(=O)CCCn2cc(nn2)CO[C@H]1CN(C)C(=O)Nc1ccc(F)cc1	-5	-1	·	1	2	·
Cc1ccc(C(=O)O)cc1-c1ccc(/C=C2\SC(=O)N(CC(=O)Nc3ccccc3)C2=O)o1	12	8	-23	-27	9	·
CC(=S)/C=C1\Sc2ccccc2N1C	-13	-5	-2	1	39*	17
CCOC(=O)N1CCN(C2CCCN(C(=O)c3ccccc3N(C)C)C2)CC1 (centres undefined)	8	0	5	9	4	·
COCC(=O)N1CCC(C(=O)NC2CCCc3ccccc32)CC1 (centres undefined)	1	·	·	-2	-2	·
COC(=O)c1cc2c(c3c4ccccc4n(S(=O)(=O)c4ccccc4)c13)C(=O)N(Cc1ccc(N(C)C)cc1)C2	-6	3	·	10	-2	·
CC(C)(C)c1ccc(-c2cn(C[C@H](Cc3ccccc3)n3c(=O)c4ccccc4n3Cc3ccno3)nn2)cc1	-3	·	·	-8	5	·
S=C(Nc1cccc(Cl)c1)OCCN1CCCC12CCC(c1ccccc1)CC2 (centres undefined)	2	·	·	-5	44*	58*
CCOC(=O)C1=C(CSc2nc(C)cc(C)c2C#N)OC(N)=C(C#N)C1c1ccccc1 (centres undefined)	-7	6	-17	-7	1	·
O=C(O)c1[nH]c2ccccc2c1-c1ccccc1	6	2	7	1	0	·
CCCCn1c(N)c(N(CCC(C)C)C(=O)C2CCCO2)c(=O)[nH]c1=O (centres undefined)	-1	4	-2	4	-3	·
CCn1cc(CN2CCC(n3nccc3NC(=O)CCOc3ccccc3)CC2)c(C)n1	1	-3	1	3	-1	·
O=C(Nc1cccc(C(=O)O)c1)/C(=C\c1ccco1)NC(=O)c1ccccc1	4	3	-4	2	14	·
Cn1cc(P(=S)(N2CCOCC2)N2CCOCC2)cc1P(=O)(N1CCOCC1)N1CCOCC1	-6	-6	-4	-4	40*	6
O=C1C=CC(=O)N1N(c1ccccc1)c1ccccc1	3	1	-3	13	50*	96*
C=CCn1c(C)cc(C(=O)COC(=O)CCc2cc(OC)c(OC)c(OC)c2)c1C	0	-1	-2	6	2	·
COc1cc(OC)cc(C(=O)NCCN2C(=O)C3C4C=CC(C4)C3C2=O)c1 (centres undefined)	5	·	·	3	0	·
CCOC(=O)CSC(=S)NC(=O)c1ccc(OC)cc1	6	-4	-2	-4	27*	100*
CCOC(=O)C1=C(C)Nc2nc(=S)[nH]n2C1c1ccc(Cl)cc1 (centres undefined)	3	9	-5	4	29*	25*
Cc1cc(NC(=O)c2ccc(Cl)cc2)no1	5	-3	-7	0	-1	·
CC(C)N1CCc2c(sc(NC(=O)C(F)F)c2-c2nc3ccccc3s2)C1	6	·	·	-1	29*	5
O=C(Nc1ccc2c(c1)OCO2)NC1CCN(S(=O)(=O)c2ccc(F)cc2)CC1	0	·	·	2	-1	·
SMILES	ABHD4 inh	TCR-CD3 inh	HTRA1 inh	SIAE inh	PRMT1 inh	PRMT1 confirm
CCOC(=O)C1=C(CSc2nc(-c3ccccc3)ccc2C#N)OC(N)=C(C#N)C1c1ccc(OC)cc1 (centres undefined)	-12	-12	-50	-17	48*	10
CCCc1cc(=O)[nH]c(SCC(=O)Nc2ccc(N3CCCCC3)cc2)n1	8	4	8	6	49*	-1
C=CCc1cccc2cc(C(=O)NNC(=O)c3ccncc3)c(=O)oc12	5	9	6	3	27*	26*
C#CCNC(=O)C[C@@H]1C[C@@]2(C(=O)OCC)CCCC=C2N(CCCCCCCC)C1=O	-5	4	·	4	5	·
Cc1ccc(-c2cc(-c3ccc(F)cc3)nc(N)c2C#N)o1	-8	6	-30	-10	13	·
CCN(CC)S(=O)(=O)c1cccc(-c2n[nH]c(=S)n2/N=C/c2ccc(OC(F)F)cc2)c1	3	6	-13	9	51*	34*
CC(C)C[C@H]1CNC(=S)N1CC1CCCN1C[C@H](CC(C)C)N1C[C@H](Cc2ccccc2)N(CC2CCCCCC2)C1=S (some centres undefined)	3	8	-10	5	31*	1
CCOC(=O)NC1(NCc2ccccc2)Oc2ccccc2O1	23	1	11	2	26*	5
COc1ccc(/C=N/NC(=O)c2cnccn2)cc1O	-5	4	-3	1	-3	·
CC(C)N(C(=O)c1nn(C)c2c1CSc1ccccc1-2)C1CCCCC1	-9	-4	-22	1	39*	14
CCN=C1SC(C(=O)NCCc2ccccc2)CC(=O)N1CC (centres undefined)	-6	5	-3	1	39*	0
CC(C(=O)NC1C(=O)N2C(C(=O)O)=C(CSc3nnnn3C)CSC12)n1cc(Cl)cn1 (centres undefined)	-9	-2	5	-1	30*	9
COc1ccc(NC(=O)OCCN2CCCC23CCC(c2ccccc2)CC3)cc1 (centres undefined)	0	·	·	8	0	·
COc1ccc(N2CCN(CCC(=O)c3ccc4ccccc4c3)CC2)cc1	-7	-1	2	0	44*	28*
O=C(OCC(=O)C12CC3CC(CC(C3)C1)C2)c1ccccc1O	8	1	-3	0	1	·
COC(=O)C1CN(C2CC2)CCS(=O)(=O)N1Cc1cn(Cc2ccc(F)cc2)nn1 (centres undefined)	1	·	·	1	0	·
O=C(NCc1ccco1)c1cc2cc(Br)ccc2o1	-13	8	-3	-3	31*	25*
CCN(CC)CCN1C(=O)c2cccc3cc(N)cc(c23)C1=O	-7	-9	7	-1	25*	22*
Cc1ccc(/C=C/C(=O)Nc2cccc(S(=O)(=O)N3CCOCC3)c2)o1	3	-8	-10	0	36*	5
COc1ccc(-n2c(C)ccc2-c2ccccc2)cn1	-2	-9	5	-2	56*	14
O=C1CCCC(=O)C1CS(=O)(=O)c1ccccc1	5	-4	-1	-4	44*	27*
O=C(O)CCSc1ccccn1	6	1	3	4	19	·
CCc1c(O)nc(SCC(=O)Nc2ccccc2)n(-c2ccccc2C)c1=O	-4	-1	-1	-4	36*	20
COCCCn1c(SCC(=O)N2CCCC2=O)nc2ccccc2c1=O	1	8	3	0	0	·
